# Experimental data as given in ChEMBL document CHEMBL6134900 (J Med Chem, 2025).
# Test system: NCI-H2030
# Assay: Antitumor activity against human NCI-H2030 cells harboring KRAS G12C mutant/SMARCA4 mutant assessed as cell growth inhibition incubated for 7 days by Incucyte S3 analysis
# Format: functional, cell-based
# Settings: time 7.0 day; call rule not given here
# Summary of the method: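 H2030 cells plated at 500 per well and grown overnight at 37 °C. Treated with 3-fold dilutions of sotorasib, test agent, or both. Confluency imaged every 4 h for 7 days on IncuCyte S3. Synergy scored as Bliss/Lowe consensus, >10 taken as synergy.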
smiles,measurement,value
C=CC(=O)N1CCN(c2nc(=O)n(-c3c(C)ccnc3C(C)C)c3nc(-c4c(O)cccc4F)c(F)cc23)[C@@H](C)C1,Activity,Active; Minimal Inhibition Observed
